Assay [1] deals with COLO 205. Kind of assay: Cytotoxicity against human COLO205 cells assessed as growth inhibition at 50 uM after 48 hrs by sulforhodamine B assay. As to conditions: COLO 205, 48 h, read-out: GI. The format is functional. In short, it runs like this: (§1)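 Single-point SRB screen at 50 µM. Cells were seeded and grown 24 h at 37°C in a CO2 incubator, then exposed to compound in complete medium for 48 h. Cells were fixed with 50% TCA for 1 h at 4°C, water-washed, and stained with 0.4% SRB in 1% acetic acid for 30 min. After 1% TCA washes, dye was dissolved in Tris-HCl (0.01 M, pH 10.4) and OD read at 540 nm.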

Assay [2] has as its system A549. The experiment in a line: Cytotoxicity against human A549 cells assessed as growth inhibition at 50 uM after 48 hrs by sulforhodamine B assay. The format is functional. To be noted: for inhibition of growth at 50 µM: A549, 48 h, read-out: GI. An outline of the steps: as §1
Assay [3] has as its system THP-1. The experiment in a line: Cytotoxicity against human THP1 cells assessed as growth inhibition after 48 hrs by sulforhodamine B assay. The class given is functional, cell-based. As to conditions: THP-1, 48 h. An outline of the steps:
(§2)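 SRB growth assay with compound dilutions over several concentrations. Cells were pre-grown 24 h at 37°C in a CO2 incubator, then exposed for 48 h. Cells were fixed with 50% TCA (1 h, 4°C) and stained with 0.4% SRB in 1% acetic acid for 30 min. Bound dye was solubilised in 0.01 M Tris-HCl (pH 10.4) and read at 540 nm. Percent inhibition versus untreated (blank-subtracted) was used to calculate IC50.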

A short description of assay [4]: Cytotoxicity against human HCT116 cells assessed as growth inhibition after 48 hrs by sulforhodamine B assay. The class given is functional, cell-based. To be noted: HCT-116, 48 h. In short, it runs like this: as §2
The subject of assay [5] is THP-1. Kind of assay: Cytotoxicity against human THP1 cells assessed as growth inhibition at 50 uM after 48 hrs by sulforhodamine B assay. To be noted: THP-1, 48 h, read-out: GI. The class given is functional. In short, it runs like this: as §1
Assay [6] can be described thus: Cytotoxicity against human HCT116 cells assessed as growth inhibition at 50 uM after 48 hrs by sulforhodamine B assay. The format is functional. As to conditions: HCT-116, 48 h, read-out: GI. In short, it runs like this: as §1
Assay [7] deals with COLO 205. Kind of assay: Cytotoxicity against human COLO205 cells assessed as growth inhibition after 48 hrs by sulforhodamine B assay. The format is functional, cell-based. To be noted: COLO 205, 48 h. An outline of the steps:
as §2

Assay [8] has as its target Tubulin. Kind of assay: Inhibition of tubulin (unknown origin) polymerization after 1 hr by spectrophotometry. The format is protein-complex assay, Homo sapiens. In short, it runs like this: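 Kit tubulin (10 mg in 1 mL general tubulin buffer plus 10 µL of 100 mM GTP) was held at 4°C. Compounds came from a 100 µM DMSO stock diluted to 50, 25 and 10 µM (pre-assay dilutions). Compound was pre-warmed in plate wells 2 min at 37°C before adding tubulin diluted in polymerization buffer (general buffer, glycerol buffer, GTP).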

Assay [9] has as its system THP-1. The experiment in a line: Disruption of microtubule organization in human THP1 cells at 1 uM after 48 hrs by immunofluorescence technique. The format is cell-based.
The test system of assay [10] is A549. Kind of assay: Cytotoxicity against human A549 cells assessed as growth inhibition at 1 uM after 48 hrs by sulforhodamine B assay. The class given is functional. To be noted: A549, 48 h, read-out: GI.
Assay [11] relates to THP-1. Kind of assay: Disruption of microtubule organization in human THP1 cells at 5 uM after 48 hrs by immunofluorescence technique. The class given is cell-based. In short, it runs like this: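 THP-1 cells were exposed to 1 µM paclitaxel or 5 µM test agent for 48 h, alongside untreated controls. Microtubules and unassembled tubulin were immunostained (green) and DNA was stained with DAPI. Microtubule organisation was examined by confocal microscopy.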

Assay [12] is described as follows: Cytotoxicity against human HCT116 cells assessed as growth inhibition at 1 uM after 48 hrs by sulforhodamine B assay. To be noted: HCT-116, 48 h, read-out: GI. The format is functional.
The test system of assay [13] is COLO 205. Kind of assay: Cytotoxicity against human COLO205 cells assessed as growth inhibition at 1 uM after 48 hrs by sulforhodamine B assay. The format is functional. To be noted: COLO 205, 48 h, read-out: GI.
Assay [14] concerns THP-1. The experiment in a line: Cytotoxicity against human THP1 cells assessed as growth inhibition at 1 uM after 48 hrs by sulforhodamine B assay. The format is functional. To be noted: THP-1, 48 h, read-out: GI.

The values below come from ChEMBL document CHEMBL3351969, “Chalcone based azacarboline analogues as novel antitubulin agents: design, synthesis, biological evaluation and molecular modelling studies” (Eur J Med Chem, 2014).

pIC50: −log10 of the molar value. Structures can show the parent of a compound that is named as a salt. Activity calls are given as the source filed them. The calls are words filed in the database; no cut-off is given here.

As to `CC(=O)n1c2ccccc2c2cc(-c3ccc[nH]3)nnc21`, the inhibition of growth at 50 µM in assay [1] stood at 68%; in assay [2], 12%; in assay [5] it was 78%; in assay [6], 72%. Besides, the pIC50 was 5.37 in assay [3], 5.21 in [4] and 5.14 in [7].

For `CC(=O)n1c2cccc(Cl)c2c2cc(-c3cccc4ccccc34)nnc21`, the inhibition of growth at 50 µM amounted to 40% in [1], 18% in assay [2], 65% in [5] and 44% in [6]. In addition, the pIC50 in [3] is 4.85; in [4], 4.81; in [7], 4.74.

As for `CC(=O)n1c2ccccc2c2cc(-c3cccs3)nnc21`, the inhibition of growth at 50 µM in [1] stood at 69%; in assay [2], 10%; in [5] it was 76%; in assay [6], 71%. Besides, the pIC50 is 5.37 in assay [3], 5.21 in assay [4] and 5.15 in assay [7].

Regarding `CC(=O)n1c2ccccc2c2cc(-c3ccc4ccccc4c3)nnc21`, the pIC50 was 5.05 in assay [8], 5.62 in assay [3], 5.35 in assay [4] and 5.24 in assay [7]. In addition, the inhibition of growth at 50 µM was determined as 82% in assay [1], 89% in [5] and 81% in assay [6]. The “growth inhibition (GI)” value in assay [2] was “inactive”.

Turning to `CC(=O)n1c2cccc(Cl)c2c2cc(-c3ccc4ccccc4c3)nnc21`, the inhibition of growth at 50 µM in [1] worked out at 41%; in [2], 19%; in assay [5], 68%; in assay [6], 45%. Moreover, the pIC50 in assay [3] is 4.85; in assay [4], 4.79; in assay [7], 4.75.

Turning to `COc1cc(-c2cc3c4c(Cl)cccc4n(C(C)=O)c3nn2)cc(OC)c1OC`, the inhibition of growth at 50 µM in assay [1] turned out to be 59%; in assay [5], 77%; in assay [6], 66%. The “growth inhibition (GI)” value in assay [2] is “inactive”. The pIC50 in assay [3] is 4.87; in assay [4] it was 4.80; in assay [7], 4.77.

For `COc1ccc(-c2cc3c4ccccc4n(C(C)=O)c3nn2)cc1OC`, the negative-log IC50 (pIC50) in assay [8] was 5.31; in assay [3] it was 5.63; in [4] it was 5.36; in [7] it was 5.24. The inhibition of growth at 50 µM in assay [1] is 82%; in assay [2], 12%; in [5], 90%; in [6], 80%.

Turning to `CC(=O)O[C@H]1C(=O)[C@@]2(C)[C@H]([C@H](OC(=O)c3ccccc3)[C@]3(O)C[C@H](OC(=O)[C@H](O)[C@@H](NC(=O)c4ccccc4)c4ccccc4)C(C)=C1C3(C)C)[C@]1(OC(C)=O)CO[C@@H]1C[C@@H]2O` [PACLITAXEL], the outcome in assay [9] was Active. The inhibition of growth at 1 µM in [10] is 70%.

`COc1ccc(-c2cc3c4ccccc4n(C(C)=O)c3nn2)cc1`: the inhibition of growth at 50 µM was determined as 72% in [1], 10% in assay [2], 81% in assay [5] and 72% in assay [6]. The pIC50 in [3] is 5.46; in assay [4] it was 5.28; in [7], 5.18.

For the compound `CC(=O)n1c2ccccc2c2cc(-c3cccc4ccccc34)nnc21`, the pIC50 in assay [8] is 5.05; in [3], 5.62; in [4], 5.36; in assay [7], 5.24. Also, the inhibition of growth at 50 µM in assay [1] is 83%; in assay [5], 89%; in assay [6], 80%. For the same compound, the “growth inhibition (GI)” value in assay [2] was “inactive”.

Take `COc1cc(-c2cc3c4ccccc4n(C(C)=O)c3nn2)cc(OC)c1OC`: the pIC50 was 5.62 in [8], 5.95 in [3], 5.54 in assay [4] and 5.38 in assay [7]. In addition, the inhibition of growth at 50 µM in assay [1] was 89%; in assay [2] it was 20%; in assay [5], 99%; in assay [6], 86%. Further, in assay [11], the result was Active.

`CC(=O)n1c2ccccc2c2cc(-c3ccccc3)nnc21`: the inhibition of growth at 50 µM in assay [1] turned out to be 64%; in [2], 10%; in [5], 71%; in assay [6] it was 66%. The pIC50 was 5.24 in [3], 5.11 in [4] and 5.09 in [7].

With `COc1ccc(-c2cc3c4c(Cl)cccc4n(C(C)=O)c3nn2)cc1OC`, the inhibition of growth at 50 µM in assay [1] turned out to be 54%; in assay [5], 71%; in assay [6], 49%. Also, the “growth inhibition (GI)” value in assay [2] is “inactive”. For the same compound, the pIC50 was 4.86 in assay [3], 4.80 in assay [4] and 4.76 in assay [7].

`COc1cccc2c1C(=O)c1c(O)c3c(c(O)c1C2=O)C[C@@](O)(C(=O)CO)C[C@@H]3O[C@H]1C[C@H](N)[C@H](O)[C@H](C)O1` [DOXORUBICIN HYDROCHLORIDE]: the inhibition of growth at 1 µM in assay [12] stood at 66%; in assay [13] it was 72%; in [14], 71%.

As to `COc1ccc(-c2cc3c4c(Cl)cccc4n(C(C)=O)c3nn2)cc1`, the inhibition of growth at 50 µM in assay [1] worked out at 39%; in assay [2], 14%; in assay [5] it was 60%; in assay [6], 36%. Besides, the pIC50 in [3] is 4.83; in [4], 4.77; in [7] it was 4.74.
